Reference: ChEMBL document CHEMBL1687941 (J Med Chem, 2011)

Columns and labels:
Plasmodium falciparum = assay: Antimalarial activity against Plasmodium falciparum 3D7 infected-erythrocytes after 72 hrs by SYBR green fluorescence method; type: functional, organism-based; details: 3D7, 72 h
Method in brief: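 P. falciparum 3D7 grown in erythrocytes at 4% hematocrit in RPMI 1640 with 20 mM HEPES, 32 mM NaHCO3, 10% Albumax II. Serial dilutions added to phenol red-free culture at 0.5% starting parasitemia, in triplicate, for 72 h at 37 °C. Lysis buffer with saponin, Triton X and SYBR Green I then added for 1 h at room temperature. Fluorescence read as parasite growth, and IC50 derived.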

Aminopeptidase N = biological target: T1, Aminopeptidase N (Plasmodium falciparum FcB1/Columbia, UniProt O96935); assay: Inhibition of Plasmodium falciparum recombinant M1-aminopeptidase expressed in Escherichia coli after 40 mins uisng fluorogenic substrate L-Leucyl-7-amido-40-methylcoumarin by fluorescence spectrophotometry
T1 sequence (O96935 whole entry): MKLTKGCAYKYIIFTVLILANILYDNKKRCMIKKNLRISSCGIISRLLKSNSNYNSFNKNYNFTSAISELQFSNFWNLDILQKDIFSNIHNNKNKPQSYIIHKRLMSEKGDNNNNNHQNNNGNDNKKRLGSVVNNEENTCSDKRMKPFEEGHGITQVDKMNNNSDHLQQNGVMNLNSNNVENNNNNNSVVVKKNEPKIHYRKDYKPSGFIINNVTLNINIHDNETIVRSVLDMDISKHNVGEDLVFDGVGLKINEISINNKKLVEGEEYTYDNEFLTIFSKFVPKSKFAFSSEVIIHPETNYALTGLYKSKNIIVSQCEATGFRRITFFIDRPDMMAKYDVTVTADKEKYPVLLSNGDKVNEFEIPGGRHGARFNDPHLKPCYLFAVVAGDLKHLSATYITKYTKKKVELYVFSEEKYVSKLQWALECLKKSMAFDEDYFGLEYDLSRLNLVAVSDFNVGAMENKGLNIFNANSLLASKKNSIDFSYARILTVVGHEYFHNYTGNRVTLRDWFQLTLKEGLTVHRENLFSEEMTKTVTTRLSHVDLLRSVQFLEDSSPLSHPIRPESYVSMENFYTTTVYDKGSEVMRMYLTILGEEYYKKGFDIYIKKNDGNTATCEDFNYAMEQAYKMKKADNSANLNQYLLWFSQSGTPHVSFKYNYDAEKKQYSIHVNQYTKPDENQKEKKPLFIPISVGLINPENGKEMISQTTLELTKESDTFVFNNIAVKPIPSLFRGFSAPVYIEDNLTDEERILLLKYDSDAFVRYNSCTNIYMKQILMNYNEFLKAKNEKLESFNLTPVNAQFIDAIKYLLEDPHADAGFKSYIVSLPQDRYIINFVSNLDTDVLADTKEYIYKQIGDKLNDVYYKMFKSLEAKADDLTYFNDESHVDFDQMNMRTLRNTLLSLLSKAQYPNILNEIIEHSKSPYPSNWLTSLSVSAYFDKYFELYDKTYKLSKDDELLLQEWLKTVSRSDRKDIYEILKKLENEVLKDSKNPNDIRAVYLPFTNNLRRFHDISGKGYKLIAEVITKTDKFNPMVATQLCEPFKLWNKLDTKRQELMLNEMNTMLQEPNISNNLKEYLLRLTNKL
Method in brief: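 Recombinant PfA-M1 expressed in E. coli, 0.9 nM, in 50 mM HEPES pH 7.5, 100 mM NaCl, 0.1% Triton X-100. Ki by Dixon plots (1/rate vs [I]) and secondary plots vs 1/[S]. Competitive mode checked with a/v vs i plots.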

Compound | IC50 (Plasmodium falciparum) [µM] | Ki (Aminopeptidase N; read-out: Ki) [nM] | Ki (Aminopeptidase N)
CC(C)C[C@H](NC(=O)[C@@H](O)[C@H](N)Cc1ccc(OCc2ccccc2)cc1)C(=O)O | 29 | – | –
COc1ccc(C[C@@H](N)[C@H](O)C(=O)N[C@@H](CC(C)C)C(=O)O)cc1 | 6.4 | – | –
CCCC[C@H](NC(=O)[C@@H](O)[C@H](N)Cc1ccccc1)C(=O)O | – | 900 | –
N[C@H](Cc1ccccc1)[C@H](O)C(=O)N[C@@H](CCCCNC(=O)OCc1ccccc1)C(=O)O | – | 1450 | –
CC(C)C[C@H](NC(=O)[C@@H](O)[C@H](N)Cc1ccc2ccccc2c1)C(=O)O | > 50 | 3000 | –
CCCC[C@@H](N)[C@H](O)C(=O)N[C@@H](CC(C)C)C(=O)O | > 50 | 5300 | –
CC(C)C[C@H](NC(=O)[C@@H](O)[C@H](N)CC(C)C)C(=O)O | > 50 | – | Not Active
CC(C)C[C@H](NC(=O)[C@@H](O)[C@H](N)Cc1ccc(-c2ccccc2)cc1)C(=O)O | > 50 | – | Not Active
CC(C)C[C@H](NC(=O)[C@@H](O)[C@H](N)C(c1ccccc1)c1ccccc1)C(=O)O | > 50 | – | Not Active
CC(C)C[C@H](NC(=O)[C@@H](O)[C@H](N)Cc1ccccc1)C(=O)O [UBENIMEX] | 3.2 | – | –
